ChEMBL document CHEMBL1148725, “2,2,2-Trichloro-N-({2-[2-(dimethylamino)ethyl]-1,3-dioxo-2,3-dihydro-1H-benzo[de]isoquinolin- 5-yl}carbamoyl)acetamide (UNBS3157), a novel nonhematotoxic naphthalimide derivative with potent antitumor activity” (J Med Chem, 2007)
Calls of active or inactive are those of the source. The rule behind the calls is not given here.

How the values were obtained:
[1] = test system: A549; assay: Antiproliferative activity against A549 cells after 72 hrs by MTT assay; format: functional, cell-based, Homo sapiens; conditions: Homo sapiens, A549, 72 h
Summary of the method: (§1)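 Cells cultured with each compound for three days; growth then read by the MTT colorimetric assay and reported as IC50 (µM).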

[2] = test system: Mus musculus; assay: Hematotoxicity in B6D2F1 mouse assessed as RBC count at 10 mg/kg, iv; format: organism-based; set-up: dose 10 mg/kg; conditions: in vivo
[3] = test system: Mus musculus; assay: Hematotoxicity in B6D2F1 mouse assessed as platelet count at 160 mg/kg, po; format: organism-based; set-up: dose 160 mg/kg, route oral; conditions: in vivo
[4] = organism: Homo sapiens; assay: Inhibition of human topoisomerase 2 at 50 uM by plasmid linearization assay
[5] = test system: Mus musculus; assay: Hematotoxicity in ip dosed B6D2F1 mouse assessed as decrease in WBC count; format: organism-based; conditions: in vivo
Summary of the method: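 Healthy female B6D2F1 mice, 10 per group, were dosed i.p. three times a week for five consecutive weeks (15 doses). Each compound was given at two dose levels chosen relative to its MTD, in DMSO/saline 5:95 v/v. Mice were sacrificed 3 days after the last dose, and platelet, RBC and WBC counts were taken by Coulter counter. Data are mean ± SEM.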

[6] = test system: Mus musculus; assay: Hematotoxicity in B6D2F1 mouse assessed as RBC count at 40 mg/kg, iv; format: organism-based; set-up: dose 40 mg/kg, route intravenous; conditions: in vivo
[7] = test system: PC-3; assay: Induction of apoptosis in human PC3 cells at 10 uM after 72 hrs; format: functional
Summary of the method: (§2)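 Prostate cancer cells exposed for 72 h to 0, 1 or 10 µM. Apoptosis quantified by flow cytometry after Annexin V-FITC staining.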

[8] = test system: DU-145; assay: Induction of apoptosis in human DU145 cells at 10 uM after 72 hrs; format: functional; summary of the method: as §2
[9] = test system: Mus musculus; assay: Hematotoxicity in B6D2F1 mouse assessed as platelet count at 120 mg/kg, po; format: organism-based; set-up: dose 120 mg/kg, route oral; conditions: in vivo
[10] = test system: Mus musculus; assay: Hematotoxicity in B6D2F1 mouse assessed as platelet count at 80 mg/kg, po; format: organism-based; set-up: dose 80 mg/kg, route oral; conditions: in vivo
[11] = test system: Mus musculus; assay: Hematotoxicity in B6D2F1 mouse assessed as RBC count at 20 mg/kg, iv; format: organism-based; set-up: dose 20 mg/kg, route intravenous; conditions: in vivo
[12] = Antitumor activity against mouse MXT-HI cells xenografted in B6D2F1 mouse at 160 mg/kg, ip relative to control; format: functional; conditions: route intraperitoneal
Summary of the method: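 MXT-HI mammary adenocarcinoma grafted s.c. onto female B6D2F1 mice. Dosing i.p., five injections weekly for three weeks from day 14 post-graft. Nine mice per group. Tumour surface area measured, and survival expressed as %T/C, the ratio of treated to control median survival time.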

[13] = test system: L1210; assay: Antitumor activity in L1210 cells xenografted B6D2F1 mouse at 80 mg/kg, ip relative to control; format: functional; conditions: route intraperitoneal
Summary of the method: (§3)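 Mice grafted with L1210 leukaemia cells on day 0, then dosed i.p. four times weekly on days 1-4 and 8-11. Five mice per group. Outcome is %T/C, the median survival of treated over control. Kruskal-Wallis test followed by Dunn comparisons against control.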

[14] = test system: DU-145; assay: Induction of apoptosis in human DU145 cells assessed as procaspase-8 activation; format: functional, cell-based
[15] = test system: PC-3; assay: Induction of apoptosis in human PC3 cells assessed as procaspase-8 activation; format: functional, cell-based
[16] = test system: A549; assay: Antitumor activity against human A549 cells xenografted in mouse at 10 mg/kg, iv; format: functional, organism-based; set-up: dose 10 mg/kg
Summary of the method: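 Human A549 NSCLC cells grafted orthotopically into the lungs of immunocompromised mice. Compound given i.v. at 10 mg/kg. Survival gain assessed by survival curve analysis.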

[17] = test system: DU-145; assay: Cell cycle arrest in DU145 cells assessed as accumulation at G2 phase at 10 uM after 72 hrs; format: functional, cell-based; conditions: Homo sapiens
Summary of the method: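 PC-3 or DU-145 cells treated for 72 h with 0, 1 or 10 µM. Cell-cycle distribution (G0/G1, S, G2/M) determined by propidium iodide staining.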

[18] = test system: Mus musculus; assay: Hematotoxicity in B6D2F1 mouse assessed as RBC count at 80 mg/kg, po; format: organism-based; set-up: dose 80 mg/kg, route oral; conditions: in vivo
[19] = test system: Mus musculus; assay: Hematotoxicity in B6D2F1 mouse assessed as WBC count at 40 mg/kg, iv; format: organism-based; set-up: dose 40 mg/kg, route intravenous; conditions: in vivo
[20] = target: DNA topoisomerase 2-alpha (Homo sapiens) (UniProt P11388); assay: Inhibition of human topoisomerase 2-mediated kinetoplast DNA […] at 50 uM
Summary of the method: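 Topoisomerase II strand-passage activity by kDNA decatenation; compounds at 50 µM; catenated networks stay in wells, decatenated kDNA enters ethidium bromide-stained agarose gel; no-enzyme and no-drug reactions as controls.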

[21] = test system: L1210; assay: Antitumor activity in L1210 cells xenografted B6D2F1 mouse at 40 mg/kg, ip relative to control; format: functional; conditions: route intraperitoneal; summary of the method: as §3
[22] = Antiproliferative activity against U373MG cells after 72 hrs by MTT assay; format: functional, cell-based, Homo sapiens, U-373MG ATCC; conditions: Homo sapiens, U373 MG, 72 h; summary of the method: as §1
[23] = test system: Mus musculus; assay: Hematotoxicity in B6D2F1 mouse assessed as WBC count at 120 mg/kg, po; format: organism-based; set-up: dose 120 mg/kg, route oral; conditions: in vivo
[24] = test system: PC-3; assay: Induction of apoptosis in human PC3 cells assessed as p53 activation; format: functional, cell-based
Summary of the method: (§4)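 PC-3 and DU-145 cells treated over 72 h at 1 and 10 µM, compared with untreated cells. p53, PARP cleavage and procaspase-3/-9 activation assessed by immunoblotting.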

[25] = test system: Mus musculus; assay: Hematotoxicity in B6D2F1 mouse assessed as RBC count at 160 mg/kg, po; format: organism-based; set-up: dose 160 mg/kg, route oral; conditions: in vivo
[26] = test system: Mus musculus; assay: Hematotoxicity in B6D2F1 mouse assessed as platelet count at 40 mg/kg, iv; format: organism-based; set-up: dose 40 mg/kg, route intravenous; conditions: in vivo
[27] = test system: L1210; assay: Antitumor activity in L1210 cells xenografted B6D2F1 mouse at 20 mg/kg, ip relative to control; format: functional; conditions: route intraperitoneal; summary of the method: as §3
[28] = test system: PC-3; assay: Induction of senescence in human PC3 cells; format: functional, cell-based
Summary of the method: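 SA-β-galactosidase staining of PC-3 and DU-145 prostate cancer cells after 72 h at 10 µM; adriamycin 20 nM as positive control; expressed as percentage of positively stained cells.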

[29] = test system: PC-3; assay: Induction of apoptosis in human PC3 cells assessed as PARP cleavage activation; format: functional, cell-based; summary of the method: as §4
[30] = test system: DU-145; assay: Induction of apoptosis in human DU145 cells assessed as procaspase-9 activation; format: functional, cell-based; summary of the method: as §4
[31] = test system: DU-145; assay: Induction of apoptosis in human DU145 cells assessed as PARP cleavage activation; format: functional, cell-based; summary of the method: as §4
[32] = test system: HCT-15; assay: Antiproliferative activity against HCT15 cells after 72 hrs by MTT assay; format: functional, cell-based, Homo sapiens; conditions: Homo sapiens, HCT-15, 72 h; summary of the method: as §1
[33] = test system: Mus musculus; assay: Hematotoxicity in B6D2F1 mouse assessed as platelet count at 20 mg/kg, iv; format: organism-based; set-up: dose 20 mg/kg, route intravenous; conditions: in vivo
[34] = test system: PC-3; assay: Induction of apoptosis in human PC3 cells assessed as procaspase-9 activation; format: functional, cell-based; summary of the method: as §4
[35] = Toxicity in ip dosed B6D2F1 mouse; format: organism-based; conditions: in vivo
Summary of the method: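 Acute MTD was set by a single i.p. dose to groups of three healthy female B6D2F1 mice, at 2.5, 5, 10, 20, 40, 80 and 160 mg/kg. The MTD is the dose just below the lowest dose that killed at least one mouse.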

Chain of DNA topoisomerase 2-alpha (Homo sapiens) (P11388 whole entry): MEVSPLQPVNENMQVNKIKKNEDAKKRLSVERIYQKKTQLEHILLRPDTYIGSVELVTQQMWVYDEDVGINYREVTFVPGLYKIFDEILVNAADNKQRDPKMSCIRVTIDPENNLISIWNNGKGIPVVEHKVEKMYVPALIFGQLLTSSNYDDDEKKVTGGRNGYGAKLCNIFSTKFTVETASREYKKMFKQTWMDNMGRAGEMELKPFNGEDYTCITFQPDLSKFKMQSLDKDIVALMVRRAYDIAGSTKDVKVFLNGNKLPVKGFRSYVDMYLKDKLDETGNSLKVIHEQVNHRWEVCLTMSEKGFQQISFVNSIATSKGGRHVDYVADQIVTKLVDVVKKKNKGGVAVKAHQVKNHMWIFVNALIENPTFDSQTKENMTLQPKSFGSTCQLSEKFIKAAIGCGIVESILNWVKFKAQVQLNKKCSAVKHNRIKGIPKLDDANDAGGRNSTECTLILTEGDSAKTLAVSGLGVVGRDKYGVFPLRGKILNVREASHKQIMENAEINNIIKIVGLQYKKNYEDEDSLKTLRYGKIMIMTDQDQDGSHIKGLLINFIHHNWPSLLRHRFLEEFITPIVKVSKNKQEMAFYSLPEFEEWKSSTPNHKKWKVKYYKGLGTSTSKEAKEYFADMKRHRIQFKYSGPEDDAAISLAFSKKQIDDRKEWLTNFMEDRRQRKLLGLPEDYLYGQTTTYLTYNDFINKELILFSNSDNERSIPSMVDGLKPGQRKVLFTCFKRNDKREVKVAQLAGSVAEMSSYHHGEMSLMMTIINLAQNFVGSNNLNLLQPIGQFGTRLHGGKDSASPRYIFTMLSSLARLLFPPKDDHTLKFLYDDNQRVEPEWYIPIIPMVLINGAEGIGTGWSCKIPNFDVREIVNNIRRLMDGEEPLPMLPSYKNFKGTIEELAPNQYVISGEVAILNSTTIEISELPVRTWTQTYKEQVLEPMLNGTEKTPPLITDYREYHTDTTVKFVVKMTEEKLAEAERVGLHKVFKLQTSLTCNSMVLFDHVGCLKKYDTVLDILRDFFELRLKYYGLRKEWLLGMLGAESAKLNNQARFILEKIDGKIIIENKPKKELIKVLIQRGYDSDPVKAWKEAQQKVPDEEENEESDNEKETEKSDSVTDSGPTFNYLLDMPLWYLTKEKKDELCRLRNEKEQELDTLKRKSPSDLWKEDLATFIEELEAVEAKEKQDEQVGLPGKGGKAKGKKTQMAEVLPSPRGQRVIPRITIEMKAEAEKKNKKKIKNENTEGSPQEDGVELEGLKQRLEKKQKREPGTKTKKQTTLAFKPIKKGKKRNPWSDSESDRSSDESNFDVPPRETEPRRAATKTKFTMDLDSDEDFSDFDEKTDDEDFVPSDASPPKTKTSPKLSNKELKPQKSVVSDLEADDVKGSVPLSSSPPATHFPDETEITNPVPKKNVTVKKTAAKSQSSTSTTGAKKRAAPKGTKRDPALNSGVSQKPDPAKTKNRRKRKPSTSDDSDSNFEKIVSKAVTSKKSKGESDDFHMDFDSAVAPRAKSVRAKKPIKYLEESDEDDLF

SMILES: CN(C)CCN1C(=O)c2cccc3cc(NC(=O)NC(=O)C(Cl)(Cl)Cl)cc(c23)C1=O
- IC50 [1]: 900 nM
- Activity [2]: 9.41 10^6 /uL
- Activity [3]: 1005 10^3 /uL
- Activity [4]: inactive
- Activity [5]: Non-toxic
- Activity [6]: 9.1 10^6 /uL
- Activity [7]: 10%
- Activity [8]: 15%
- Activity [9]: 977 10^3 /uL
- Activity [10]: 872 10^3 /uL
- Activity [11]: 9.09 10^6 /uL
- Activity [12]: 183%
- Activity [13]: >300%
- Activity [14]: inactive
- Activity [15]: inactive
- Activity [16]: Active
- Activity [17]: inactive
- Activity [18]: 9.95 10^6 /uL
- Activity [19]: 2.97 10^3 /uL
- Activity [20]: Active
- Activity [21]: 272%
- IC50 [22]: 900 nM
- Activity [23]: 2.85 10^3 /uL
- Activity [24]: inactive
- Activity [25]: 10.13 10^6 /uL
- Activity [26]: 430 10^3 /uL
- Activity [27]: 205%
- Activity [28]: inactive
- Activity [29]: inactive
- Activity [30]: inactive
- Activity [31]: inactive
- IC50 [32]: 900 nM
- Activity [33]: 397 10^3 /uL
- Activity [34]: inactive
- MTD [35]: > 160 mg/kg
